Measured values published in ChEMBL document CHEMBL2417469, “Synthesis of novel analogs of 2-pyrazoline obtained from [(7-chloroquinolin-4-yl)amino]chalcones and hydrazine as potential antitumor and antimalarial agents” (Eur J Med Chem, 2013).

Key:
Type in all cases: functional
[1] = system: T47D; test: Cytotoxicity against human T47D cells after 48 hrs by SRB assay
How it was run: (§1)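 NCI 60-cell screen. Cells grew 24 h (37 °C, 5% CO2) before compound was added. Compounds were in DMSO and diluted in medium with gentamicin, then tested at five levels (100, 10, 1.0, 0.1, 0.01 µM) with 48 h continuous exposure. Adherent cells were fixed with TCA (10% final) and stained with 0.4% SRB, absorbance read at 515 nm. A time-zero plate was included. LC50 is the concentration giving 50% loss of protein relative to time zero.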

[2] = system: NCI/ADR-RES; test: Cytotoxicity against human NCI/ADR-RES cells after 48 hrs by SRB assay; settings: for CC50: read-out: LC50 (the source's name)
How it was run: (§2)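 NCI 60-cell-line screen. Cells preincubated 24 h at 37 °C, 5% CO2; time-zero plates TCA-fixed. Compounds dissolved in DMSO and tested at five concentrations (100, 10, 1.0, 0.1, 0.01 µM) for 48 h continuous exposure. Adherent cells fixed with cold TCA (10% final), then SRB stained; absorbance at 515 nm. GI50, TGI and LC50 calculated from growth relative to time-zero and untreated controls.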

[3] = system: ACHN; test: Cytotoxicity against human ACHN cells after 48 hrs by SRB assay; settings: for CC50: read-out: LC50 (the source's name); how it was run: as §2
[4] = system: PC-3; test: Cytotoxicity against human PC3 cells after 48 hrs by SRB assay; settings: PC-3, 48 h; how it was run: as §2
[5] = system: SK-MEL-28; test: Cytotoxicity against human SK-MEL-28 cells after 48 hrs by SRB assay; settings: SK-MEL-28, 48 h; for CC50: read-out: LC50 (the source's name); how it was run: as §2
[6] = system: HCT-15; test: Cytotoxicity against human HCT15 cells after 48 hrs by SRB assay; settings: HCT-15, 48 h; how it was run: as §2
[7] = system: MDA-MB-435; test: Cytotoxicity against human MDA-MB-435 cells after 48 hrs by SRB assay; settings: MDA-MB-435, 48 h; how it was run: as §2
[8] = system: CCRF-CEM; test: Cytotoxicity against human CCRF-CEM cells after 48 hrs by SRB assay; how it was run: as §2
[9] = system: NCI-H460; test: Cytotoxicity against human NCI-H460 cells after 48 hrs by SRB assay; settings: NCI-H460, 48 h; how it was run: as §2
[10] = system: SN12C; test: Cytotoxicity against human SN12C cells after 48 hrs by SRB assay; how it was run: as §2
[11] = system: SR; test: Cytotoxicity against human SR cells after 48 hrs by SRB assay; how it was run: as §1
[12] = system: A549; test: Cytotoxicity against human A549/ATCC cells after 48 hrs by SRB assay; settings: A549, 48 h; for CC50: read-out: LC50 (the source's name); how it was run: as §2
[13] = system: HCT-116; test: Cytotoxicity against human HCT116 cells after 48 hrs by SRB assay; settings: HCT-116, 48 h; how it was run: as §2
[14] = system: UACC-62; test: Cytotoxicity against human UACC62 cells after 48 hrs by SRB assay; settings: UACC-62, 48 h; for CC50: read-out: LC50 (the source's name); how it was run: as §1
[15] = system: MDA-MB-468; test: Cytotoxicity against human MDA-MB-468 cells after 48 hrs by SRB assay; settings: MDA-MB-468, 48 h; how it was run: as §2
[16] = system: RPMI-8226; test: Cytotoxicity against human RPMI8226 cells after 48 hrs by SRB assay; settings: RPMI-8226, 48 h; how it was run: as §2
[17] = system: BT-549; test: Cytotoxicity against human BT549 cells after 48 hrs by SRB assay; settings: BT-549, 48 h; how it was run: as §2
[18] = system: HL-60(TB); test: Cytotoxicity against human HL-60(TB) cells after 48 hrs by SRB assay; settings: HL-60, 48 h; for CC50: read-out: LC50 (the source's name); how it was run: as §2
[19] = system: MCF7; test: Cytotoxicity against human MCF7 cells after 48 hrs by SRB assay; settings: MCF7, 48 h; for CC50: read-out: LC50 (the source's name); how it was run: as §2
[20] = system: KM12; test: Cytotoxicity against human KM12 cells after 48 hrs by SRB assay; settings: KM12, 48 h; how it was run: as §2
[21] = system: CAKI-1; test: Cytotoxicity against human Caki1 cells after 48 hrs by SRB assay; settings: CAKI-1, 48 h; how it was run: as §2
[22] = system: OVCAR-8; test: Cytotoxicity against human OVCAR8 cells after 48 hrs by SRB assay; settings: OVCAR-8, 48 h; how it was run: as §2
[23] = system: Malme-3M; test: Cytotoxicity against human MALME-3M cells after 48 hrs by SRB assay; how it was run: as §2
[24] = system: HOP-92; test: Cytotoxicity against human HOP92 cells after 48 hrs by SRB assay; settings: HOP-92, 48 h; how it was run: as §2
[25] = system: NCI-H23; test: Cytotoxicity against human NCI-H23 cells after 48 hrs by SRB assay; settings: NCI-H23, 48 h; for CC50: read-out: LC50 (the source's name); how it was run: as §2
[26] = system: M14; test: Cytotoxicity against human M14 cells after 48 hrs by SRB assay; settings: M14, 48 h; for CC50: read-out: LC50 (the source's name); how it was run: as §2
[27] = system: SK-OV-3; test: Cytotoxicity against human SKOV3 cells after 48 hrs by SRB assay; settings: SK-OV-3, 48 h; how it was run: as §2
[28] = system: COLO 205; test: Cytotoxicity against human COLO205 cells after 48 hrs by SRB assay; settings: COLO 205, 48 h; how it was run: as §2
[29] = system: LOX IMVI; test: Cytotoxicity against human LOXIMVI cells after 48 hrs by SRB assay; how it was run: as §2
[30] = system: HT-29; test: Cytotoxicity against human HT-29 cells after 48 hrs by SRB assay; settings: HT-29, 48 h; how it was run: as §2
[31] = system: 786-0; test: Cytotoxicity against human 786-0 cells after 48 hrs by SRB assay; settings: 786-0, 48 h; how it was run: as §2
[32] = system: SK-MEL-5; test: Cytotoxicity against human SK-MEL-5 cells after 48 hrs by SRB assay; settings: SK-MEL-5, 48 h; how it was run: as §2
[33] = system: HOP-62; test: Cytotoxicity against human HOP62 cells after 48 hrs by SRB assay; settings: HOP-62, 48 h; how it was run: as §2
[34] = system: Hs-578T; test: Cytotoxicity against human Hs578T cells after 48 hrs by SRB assay; how it was run: as §2
[35] = system: OVCAR-3; test: Cytotoxicity against human OVCAR3 cells after 48 hrs by SRB assay; settings: OVCAR-3, 48 h; how it was run: as §2

COc1cc(C2CC(c3ccc(Nc4ccnc5cc(Cl)ccc45)cc3)=NN2C=O)cc(OC)c1OC (stereo not given)
GI50 [1]: 2.33 µM
LC50 (concentration giving 50% cell kill relative to time zero) [1]: > 100 µM
GI50 [2]: 7.88 µM
CC50 [2]: > 100 µM
GI50 [3]: 3.24 µM
CC50 [3]: 47 µM
GI50 [4]: 11.7 µM
LC50 [4]: > 100 µM
GI50 [5]: 2.22 µM
CC50 [5]: 14 µM
GI50 [6]: 3.56 µM
LC50 (concentration killing 50% of cells relative to time zero) [6]: > 100 µM
GI50 [7]: 2.1 µM
LC50 [7]: > 100 µM
GI50 [8]: 1.82 µM
LC50 (concentration killing 50% of cells relative to time zero) [8]: > 100 µM
GI50 [9]: 4.42 µM
LC50 [9]: > 100 µM
GI50 [10]: 4.37 µM
LC50 (50% net cell kill relative to time zero) [10]: > 100 µM
GI50 [11]: 2.58 µM
LC50 [11]: > 100 µM
GI50 [12]: 6.9 µM
CC50 [12]: > 100 µM
GI50 [13]: 3.21 µM
LC50 [13]: > 100 µM
GI50 [14]: 2.2 µM
CC50 [14]: 59.3 µM
GI50 [15]: 1.83 µM
LC50 [15]: 40.9 µM
GI50 [16]: 2.56 µM
LC50 (concentration killing 50% of cells) [16]: > 100 µM
GI50 [17]: 1.91 µM
LC50 (50% net cell kill vs time zero) [17]: 8.23 µM
GI50 [18]: 2.53 µM
CC50 [18]: 75.8 µM
GI50 [19]: 3.23 µM
CC50 [19]: > 100 µM
GI50 [20]: 5.87 µM
LC50 (concentration killing 50% of cells) [20]: > 100 µM
GI50 [21]: 5.47 µM
LC50 [21]: > 100 µM
GI50 [22]: 9.98 µM
LC50 (50% net cell kill) [22]: > 100 µM
GI50 [23]: 3.2 µM
LC50 [23]: > 100 µM
GI50 [24]: 1.83 µM
LC50 (concentration killing 50% of cells) [24]: > 100 µM
GI50 [25]: 20.4 µM
CC50 [25]: > 100 µM
GI50 [26]: 3.75 µM
CC50 [26]: 48.3 µM
GI50 [27]: 3.36 µM
LC50 (concentration killing 50% of cells) [27]: 55.8 µM
GI50 [28]: 3.73 µM
LC50 [28]: > 100 µM
GI50 [29]: 1.89 µM
LC50 [29]: 7.83 µM
GI50 [30]: 2.83 µM
LC50 [30]: > 100 µM
GI50 [31]: 2.31 µM
LC50 [31]: 9.93 µM
GI50 [32]: 1.98 µM
LC50 (concentration killing 50% of cells present at time zero) [32]: 35.5 µM
GI50 [33]: 4.13 µM
LC50 (50% lethal concentration) [33]: 96.1 µM
GI50 [34]: 3.24 µM
LC50 (50% net cell kill) [34]: > 100 µM
GI50 [35]: 1.91 µM
LC50 [35]: 6.03 µM

Cc1ccc(C2CC(c3ccc(Nc4ccnc5cc(Cl)ccc45)cc3)=NN2C=O)cc1 (stereo not given)
GI50 [1]: 1.51 µM
LC50 (concentration giving 50% cell kill relative to time zero) [1]: > 100 µM
GI50 [2]: 5.22 µM
CC50 [2]: > 100 µM
GI50 [3]: 3.27 µM
CC50 [3]: > 100 µM
GI50 [4]: 4.61 µM
LC50 [4]: > 100 µM
GI50 [5]: > 100 µM
CC50 [5]: > 100 µM
GI50 [6]: 2.78 µM
LC50 (concentration killing 50% of cells relative to time zero) [6]: > 100 µM
GI50 [7]: 1.95 µM
LC50 [7]: > 100 µM
GI50 [8]: 2.25 µM
LC50 (concentration killing 50% of cells relative to time zero) [8]: > 100 µM
GI50 [9]: > 100 µM
LC50 [9]: > 100 µM
GI50 [10]: 7.23 µM
LC50 (50% net cell kill relative to time zero) [10]: > 100 µM
GI50 [11]: 3.18 µM
LC50 [11]: > 100 µM
GI50 [12]: 9.86 µM
CC50 [12]: > 100 µM
GI50 [13]: 25.2 µM
LC50 [13]: > 100 µM
GI50 [14]: 4.13 µM
CC50 [14]: > 100 µM
GI50 [15]: 1.51 µM
LC50 [15]: > 100 µM
GI50 [16]: 2.18 µM
LC50 (concentration killing 50% of cells) [16]: > 100 µM
GI50 [17]: 1.65 µM
LC50 (50% net cell kill vs time zero) [17]: > 100 µM
GI50 [18]: 2.27 µM
CC50 [18]: > 100 µM
GI50 [19]: 8.39 µM
CC50 [19]: > 100 µM
GI50 [20]: 6.64 µM
LC50 (concentration killing 50% of cells) [20]: > 100 µM
GI50 [21]: > 100 µM
LC50 [21]: > 100 µM
GI50 [22]: > 100 µM
LC50 (50% net cell kill) [22]: > 100 µM
GI50 [23]: > 100 µM
LC50 [23]: > 100 µM
GI50 [24]: 2.14 µM
LC50 (concentration killing 50% of cells) [24]: > 100 µM
GI50 [25]: 6.93 µM
CC50 [25]: > 100 µM
GI50 [26]: 6.88 µM
CC50 [26]: > 100 µM
GI50 [27]: > 100 µM
LC50 (concentration killing 50% of cells) [27]: > 100 µM
GI50 [28]: 4.59 µM
LC50 [28]: > 100 µM
GI50 [29]: 4.11 µM
LC50 [29]: > 100 µM
GI50 [30]: 6.09 µM
LC50 [30]: > 100 µM
GI50 [31]: 50.9 µM
LC50 [31]: > 100 µM
GI50 [32]: 1.74 µM
LC50 (concentration killing 50% of cells present at time zero) [32]: > 100 µM
GI50 [33]: > 100 µM
LC50 (50% lethal concentration) [33]: > 100 µM
GI50 [34]: 5.64 µM
LC50 (50% net cell kill) [34]: > 100 µM
GI50 [35]: 6.82 µM
LC50 [35]: > 100 µM
